Each structure is given as a SMILES string.

Experiment [1] has as its target T1, Glucocorticoid receptor (Homo sapiens, UniProt P04150).
T1 sequence (P04150 whole entry): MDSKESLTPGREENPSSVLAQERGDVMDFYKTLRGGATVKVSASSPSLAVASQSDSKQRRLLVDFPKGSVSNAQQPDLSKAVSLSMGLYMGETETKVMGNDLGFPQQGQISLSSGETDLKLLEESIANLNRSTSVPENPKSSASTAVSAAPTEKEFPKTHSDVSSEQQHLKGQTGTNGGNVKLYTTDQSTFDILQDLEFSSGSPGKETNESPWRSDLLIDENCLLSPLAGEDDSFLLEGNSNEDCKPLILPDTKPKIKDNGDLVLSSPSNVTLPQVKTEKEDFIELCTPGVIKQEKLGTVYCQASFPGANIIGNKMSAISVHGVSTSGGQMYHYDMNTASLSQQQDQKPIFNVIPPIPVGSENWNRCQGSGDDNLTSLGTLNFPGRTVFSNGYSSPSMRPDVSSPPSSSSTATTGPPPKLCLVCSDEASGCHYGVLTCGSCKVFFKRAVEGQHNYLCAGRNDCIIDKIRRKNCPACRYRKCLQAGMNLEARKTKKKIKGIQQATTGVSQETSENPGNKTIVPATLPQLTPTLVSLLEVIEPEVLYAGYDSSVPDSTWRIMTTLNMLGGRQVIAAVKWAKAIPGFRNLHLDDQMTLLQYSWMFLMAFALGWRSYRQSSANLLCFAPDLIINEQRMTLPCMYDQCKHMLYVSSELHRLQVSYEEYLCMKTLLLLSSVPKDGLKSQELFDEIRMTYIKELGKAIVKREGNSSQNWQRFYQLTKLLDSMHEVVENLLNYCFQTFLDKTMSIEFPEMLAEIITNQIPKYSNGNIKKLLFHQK
The experiment can be described thus: Transrepression activity at glucocorticoid receptor in human fibroblasts assessed as inhibition of IL-1-induced IL-6 production after 18 to 24 hrs. In short, it runs like this:
(§1)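 Human foreskin fibroblasts grown in Iscove's medium with 10% charcoal/dextran-treated FBS, plated at 20000/well two days before. Medium replaced, then compound (0.4% DMSO final) and recombinant human IL-1 (1 ng/mL final) added. 18–24 h at 37 °C; IL-6 in medium quantified by electrochemiluminescence, DELFIA or ELISA. IC50 by four-parameter fit of duplicate 11-point curves. Efficacy relative to dexamethasone (100%); top concentration 2 μM.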

Experiment [2] concerns the target T2, Glucocorticoid receptor (Homo sapiens) (UniProt P04150).
T2 sequence (whole entry): T1 sequence (P04150 whole entry)
Description: Transrepression activity at glucocorticoid receptor in human fibroblasts assessed as inhibition of IL-1-induced IL-6 production at 2 uM after 18 to 24 hrs relative to dexomethasone. The method, boiled down:
as §1

Experiment [3] deals with T3, Progesterone receptor (Homo sapiens, UniProt P06401).
T3 sequence (P06401 whole entry): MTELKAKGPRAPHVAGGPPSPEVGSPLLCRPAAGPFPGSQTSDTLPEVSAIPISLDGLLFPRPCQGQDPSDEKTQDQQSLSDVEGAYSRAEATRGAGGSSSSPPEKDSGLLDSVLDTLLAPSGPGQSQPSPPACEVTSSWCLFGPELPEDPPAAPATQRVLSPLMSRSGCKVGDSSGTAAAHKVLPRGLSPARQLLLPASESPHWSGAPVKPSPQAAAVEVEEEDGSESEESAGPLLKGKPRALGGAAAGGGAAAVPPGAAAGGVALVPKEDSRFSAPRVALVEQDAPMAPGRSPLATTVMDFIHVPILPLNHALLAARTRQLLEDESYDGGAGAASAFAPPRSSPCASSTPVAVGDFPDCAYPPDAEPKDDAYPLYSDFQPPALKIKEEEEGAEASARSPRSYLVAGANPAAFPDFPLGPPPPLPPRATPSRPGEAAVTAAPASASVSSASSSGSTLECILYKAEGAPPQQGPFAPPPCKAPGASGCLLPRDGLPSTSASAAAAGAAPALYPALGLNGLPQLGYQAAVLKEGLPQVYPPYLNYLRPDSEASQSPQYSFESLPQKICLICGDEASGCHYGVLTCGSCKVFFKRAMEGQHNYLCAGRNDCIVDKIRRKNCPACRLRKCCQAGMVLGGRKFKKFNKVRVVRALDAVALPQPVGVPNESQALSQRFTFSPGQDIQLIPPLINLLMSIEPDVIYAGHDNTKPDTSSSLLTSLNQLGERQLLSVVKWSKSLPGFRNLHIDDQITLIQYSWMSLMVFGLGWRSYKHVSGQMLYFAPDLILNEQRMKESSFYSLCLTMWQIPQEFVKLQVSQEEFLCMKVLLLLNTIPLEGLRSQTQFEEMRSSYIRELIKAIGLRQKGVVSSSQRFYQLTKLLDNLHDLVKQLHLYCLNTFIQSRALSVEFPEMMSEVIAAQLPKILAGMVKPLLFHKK
The experiment can be described thus: Competitive binding affinity to progesterone receptor (unknown origin) expressed in baculovirus-infected cell system after 1 hr by fluorescence polarization assay in presence of tetramethylrhodamine-labeled RU-486. In short, it runs like this:
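PR from lysate of insect cells infected with receptor baculovirus alone, diluted 13-fold. Probe 5 nM tetramethylrhodamine-labeled RU-486 in pH 7.4 TES/KCl/molybdate buffer with 1% DMSO. 1 h at room temperature in the dark, then fluorescence polarization (ex 550/em 580 nm). Background set with 2 μM RU-486. IC50 from duplicate 11-point curves, four-parameter logistic fit, mean of at least two determinations.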

Experiment [4] addresses T1, Glucocorticoid receptor. The experiment can be described thus: Competitive binding affinity to glucocorticoid receptor (unknown origin) expressed in baculovirus-infected cell system after 1 hr by fluorescence polarization assay in presence of tetramethylrhodamine-labeled dexamethasone. The method, boiled down: (§2)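 Lysates of baculovirus-infected insect cells co-expressing receptor with HSP-70, HSP-90 and p23 (GR diluted 300-fold, MR 17-fold). Probe 5 nM tetramethylrhodamine-dexamethasone in TES/KCl/molybdate/EDTA/CHAPS/glycerol/DTT buffer, pH 7.4, 1% DMSO. 1 h at room temperature in the dark; fluorescence polarization read (ex 550/em 580 nm). Background set with 2 μM dexamethasone. IC50 from duplicate 11-point curves, four-parameter fit, mean of at least two determinations.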

Experiment [5] has as its target T4, Mineralocorticoid receptor (Homo sapiens, UniProt P08235).
T4 sequence (P08235 whole entry): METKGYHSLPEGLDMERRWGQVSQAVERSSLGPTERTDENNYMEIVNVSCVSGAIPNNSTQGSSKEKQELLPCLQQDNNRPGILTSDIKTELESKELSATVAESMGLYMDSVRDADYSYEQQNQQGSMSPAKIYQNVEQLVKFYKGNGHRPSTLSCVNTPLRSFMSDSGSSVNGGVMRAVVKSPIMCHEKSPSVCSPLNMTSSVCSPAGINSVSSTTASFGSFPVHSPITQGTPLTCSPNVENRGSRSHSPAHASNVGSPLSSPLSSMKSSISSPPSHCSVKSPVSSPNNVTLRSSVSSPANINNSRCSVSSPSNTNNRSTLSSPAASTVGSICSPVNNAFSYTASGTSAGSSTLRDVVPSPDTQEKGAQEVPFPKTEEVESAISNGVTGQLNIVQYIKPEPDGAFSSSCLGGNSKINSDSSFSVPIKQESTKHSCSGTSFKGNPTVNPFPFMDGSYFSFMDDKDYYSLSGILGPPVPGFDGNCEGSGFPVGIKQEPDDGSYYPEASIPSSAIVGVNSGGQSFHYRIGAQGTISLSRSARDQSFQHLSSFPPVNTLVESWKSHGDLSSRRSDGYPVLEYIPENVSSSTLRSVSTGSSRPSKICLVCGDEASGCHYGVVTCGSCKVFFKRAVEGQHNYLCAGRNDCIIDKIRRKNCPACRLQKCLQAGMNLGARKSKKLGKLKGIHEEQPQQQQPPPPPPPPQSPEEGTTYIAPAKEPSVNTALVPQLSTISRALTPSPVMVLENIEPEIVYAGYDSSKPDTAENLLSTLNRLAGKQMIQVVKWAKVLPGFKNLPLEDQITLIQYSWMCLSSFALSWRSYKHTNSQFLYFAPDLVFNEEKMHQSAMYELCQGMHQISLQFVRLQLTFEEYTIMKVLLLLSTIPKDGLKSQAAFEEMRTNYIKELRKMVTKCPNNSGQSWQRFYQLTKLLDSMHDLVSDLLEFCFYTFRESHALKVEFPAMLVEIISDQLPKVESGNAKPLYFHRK
Description: Competitive binding affinity to mineralocorticoid receptor (unknown origin) expressed in baculovirus-infected cell system after 1 hr by fluorescence polarization assay in presence of tetramethylrhodamine-labeled dexamethasone. In short, it runs like this: as §2

In experiment [6] the target is T2, Glucocorticoid receptor (Homo sapiens). Description: Agonist activity at glucocorticoid receptor in human […] cells assessed as suppression of vitamin D-induced osteocalcin production at 2 uM after 48 hrs by Gla-type osteocalcin ELISA relative to dexomethasone. Format: cell-based. The method, boiled down:
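MG-63 human osteosarcoma cells plated at 20000/well in DMEM/F-12 with 1% charcoal-filtered FBS and 10 μg/mL vitamin C. Medium refreshed next day, then vitamin D (10 nM final) added with compound (2 × 10−6 to 10−10 M), duplicates. Incubated 48 h at 37 °C; supernatant osteocalcin measured by Gla-type ELISA. Vitamin D-only wells = 100%. Max efficacy at 2 μM is relative to dexamethasone (100%).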
(In an ELISA, binding on a coated surface is turned into a signal by an enzyme label.)

Take `Cc1ccc(F)cc1C(C)(C)CC(O)(Cc1cc2nc(C(C)C)ncc2[nH]1)C(F)(F)F` (racemic): the concentration for half-maximal inhibition (IC50) (usually the concentration that gives 50% inhibition) in experiment [1] is 560 nM; in experiment [3] it was > 2000 nM; in experiment [4], 26 nM; in experiment [5], > 2000 nM. In addition, the Emax (commonly the size of the effect at its maximum, as opposed to the concentration needed) in experiment [2] worked out at 50%.
In the case of `Cc1ccc(F)cc1C(C)(C)CC(O)(Cc1cc2nc(-c3ccccc3)cnc2[nH]1)C(F)(F)F` (stereo unspecified), the IC50 was 170 nM in experiment [1], > 2000 nM in experiment [3], 11 nM in experiment [4] and > 2000 nM in experiment [5]. Moreover, in experiment [2], the Emax is 82%.
Regarding `COc1ccc(-c2cncnc2)cc1C(C)(C)C[C@@](O)(Cc1cc2ccncc2[nH]1)C(F)(F)F`, the Emax in experiment [6] was found to be 45%.
Regarding `CC(C)(CC(O)(Cc1cc2ncncc2[nH]1)C(F)(F)F)c1ccccc1S(C)(=O)=O` (racemic), the IC50 in experiment [1] was 21 nM; in experiment [3], > 2000 nM; in experiment [4], 24 nM; in experiment [5], > 2000 nM. In addition, the Emax in experiment [2] came out at 92%; in experiment [6], 43%.
For `Cc1ccc(F)cc1C(C)(C)CC(O)(Cc1cc2nccnc2[nH]1)C(F)(F)F` (racemic), the IC50 in experiment [1] is > 2000 nM; in experiment [3], > 2000 nM; in experiment [4] it was 57 nM; in experiment [5] it was > 2000 nM.
Turning to `CC(C)(CC(O)(Cc1cc2ncncc2[nH]1)C(F)(F)F)c1cc(F)cc2c1OCC2` (racemic), the IC50 in experiment [1] turned out to be 24 nM; in experiment [3], 1400 nM; in experiment [4], 7 nM; in experiment [5] it was 1300 nM. In addition, the Emax is 78% in experiment [2] and 26% in experiment [6].
For the compound `CC(C)(CC(O)(Cc1cc2ncncc2[nH]1)C(F)(F)F)c1cccc(S(C)(=O)=O)c1` (racemic), the IC50 was > 2000 nM in experiment [3], 840 nM in experiment [4] and > 2000 nM in experiment [5].
In the case of `CC(C)(CC(O)(Cc1cc2ncncc2[nH]1)C(F)(F)F)c1cc(F)ccc1O` (racemic), the 50% inhibitory concentration (IC50) was 11 nM in experiment [1], > 2000 nM in experiment [3], 7 nM in experiment [4] and 1150 nM in experiment [5]. For the same compound, the Emax in experiment [6] is 42%.
Consider `CC(C)(C[C@@](O)(Cc1cc2ccncc2[nH]1)C(F)(F)F)c1cc(F)ccc1O`, for which, in experiment [6], the Emax was determined as 68%.
With `Cc1ccc(F)cc1C(C)(C)CC(O)(Cc1cc2nc(N3CCOCC3)ncc2[nH]1)C(F)(F)F` (racemic), the IC50 in experiment [1] is 15 nM; in experiment [3] it was 1400 nM; in experiment [4], 5 nM; in experiment [5], 170 nM. Moreover, the Emax in experiment [2] was found to be 84%.
For `Cc1ccc(F)cc1C(C)(C)CC(O)(Cc1cc2nc(N3CCCC3)ncc2[nH]1)C(F)(F)F` (racemic), the IC50 was 130 nM in experiment [1], > 2000 nM in experiment [3], 18 nM in experiment [4] and > 2000 nM in experiment [5]. Moreover, the Emax in experiment [2] turned out to be 76%.
`Cc1ccc(F)cc1C(C)(C)CC(O)(Cc1cc2cnncc2[nH]1)C(F)(F)F` (racemic): the IC50 is 5 nM in experiment [1], 490 nM in experiment [3], 3 nM in experiment [4] and 83 nM in experiment [5]. In addition, the Emax in experiment [6] was determined as 81%.
For the compound `COc1ccc(F)cc1C(C)(C)CC(O)(Cc1cc2cncnc2[nH]1)C(F)(F)F` (racemic), the IC50 in experiment [1] was determined as 10 nM; in experiment [3], 1450 nM; in experiment [4] it was 4 nM; in experiment [5], 160 nM. Also, in experiment [2], the Emax worked out at 82%.
On the same counts, the results for `Cc1ccccc1C(C)(C)CC(O)(Cc1cc2ncncc2[nH]1)C(F)(F)F` (racemic) are 44 nM, > 2000 nM, 13 nM, 1100 nM and 69%.

(Values after ChEMBL document CHEMBL3124926, “Identification of highly efficacious glucocorticoid receptor agonists with a potential for reduced clinical bone side effects” (J Med Chem, 2014).)
